pIC50, pKd: −log10 of the molar value. Calls of active or inactive are those of the source. The calls are words filed in the database; no cut-off is given here.
Legend:
[1] = biological target: T1, Protein cereblon/Tyrosine-protein kinase BTK (Homo sapiens, UniProt Q06187+Q96SW2); experiment: PROTAC activity at BTK/CRBN protein protein interaction in human Ramos cell assessed as degradation of BTK incubated for 17 hrs measured by Western blot analysis; format: cell-based
In short: (§1)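 Ramos or JeKo-1 cells (2 × 10^6 per well) were exposed for 17 h to 3000–0.15 nM PROTAC in 3-fold steps. Cells were lysed and analysed by western blot, with BTK normalised to β-actin. DC50 and Dmax come from the dose-response; DC50 is the mean ± SD of two independent experiments.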
Target sequence in this assay (Q06187 whole entry): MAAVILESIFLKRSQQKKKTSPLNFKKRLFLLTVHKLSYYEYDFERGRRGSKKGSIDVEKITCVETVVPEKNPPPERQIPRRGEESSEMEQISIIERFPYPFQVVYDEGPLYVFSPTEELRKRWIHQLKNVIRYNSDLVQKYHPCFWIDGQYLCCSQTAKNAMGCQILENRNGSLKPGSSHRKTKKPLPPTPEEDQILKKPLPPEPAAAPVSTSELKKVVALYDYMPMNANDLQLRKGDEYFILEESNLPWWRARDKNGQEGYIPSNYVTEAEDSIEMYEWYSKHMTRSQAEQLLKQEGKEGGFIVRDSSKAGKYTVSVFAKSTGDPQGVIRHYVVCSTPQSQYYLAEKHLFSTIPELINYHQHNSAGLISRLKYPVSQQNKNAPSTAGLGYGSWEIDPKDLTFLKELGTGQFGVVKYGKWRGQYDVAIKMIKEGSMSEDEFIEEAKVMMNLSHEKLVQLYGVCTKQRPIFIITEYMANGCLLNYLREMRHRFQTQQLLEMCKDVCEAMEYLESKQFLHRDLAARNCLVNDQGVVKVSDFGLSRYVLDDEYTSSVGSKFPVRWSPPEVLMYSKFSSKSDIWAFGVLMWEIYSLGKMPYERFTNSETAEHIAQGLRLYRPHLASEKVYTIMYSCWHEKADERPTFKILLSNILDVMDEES
Target sequence in this assay (Q96SW2 whole entry): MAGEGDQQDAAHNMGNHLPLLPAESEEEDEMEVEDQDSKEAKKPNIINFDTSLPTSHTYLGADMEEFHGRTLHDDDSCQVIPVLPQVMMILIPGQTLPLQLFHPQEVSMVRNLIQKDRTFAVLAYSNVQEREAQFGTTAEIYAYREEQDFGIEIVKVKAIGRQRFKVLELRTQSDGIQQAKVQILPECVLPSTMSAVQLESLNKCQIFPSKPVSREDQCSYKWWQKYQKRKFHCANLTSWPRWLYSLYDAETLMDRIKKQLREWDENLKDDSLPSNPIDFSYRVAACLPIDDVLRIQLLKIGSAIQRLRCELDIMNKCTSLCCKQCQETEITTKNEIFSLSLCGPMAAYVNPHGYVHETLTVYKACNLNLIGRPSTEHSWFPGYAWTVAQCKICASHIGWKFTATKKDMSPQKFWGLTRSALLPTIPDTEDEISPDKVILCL

[2] = biological target: T1, Protein cereblon/Tyrosine-protein kinase BTK; experiment: PROTAC activity at BTK/CRBN protein protein interaction in human Ramos cell assessed as degradation of BTK incubated for 17 hrs measured by Western blot analysis relative to control; format: cell-based; in short: as §1
Target sequence in this assay (Q06187 2-659 limits assumed): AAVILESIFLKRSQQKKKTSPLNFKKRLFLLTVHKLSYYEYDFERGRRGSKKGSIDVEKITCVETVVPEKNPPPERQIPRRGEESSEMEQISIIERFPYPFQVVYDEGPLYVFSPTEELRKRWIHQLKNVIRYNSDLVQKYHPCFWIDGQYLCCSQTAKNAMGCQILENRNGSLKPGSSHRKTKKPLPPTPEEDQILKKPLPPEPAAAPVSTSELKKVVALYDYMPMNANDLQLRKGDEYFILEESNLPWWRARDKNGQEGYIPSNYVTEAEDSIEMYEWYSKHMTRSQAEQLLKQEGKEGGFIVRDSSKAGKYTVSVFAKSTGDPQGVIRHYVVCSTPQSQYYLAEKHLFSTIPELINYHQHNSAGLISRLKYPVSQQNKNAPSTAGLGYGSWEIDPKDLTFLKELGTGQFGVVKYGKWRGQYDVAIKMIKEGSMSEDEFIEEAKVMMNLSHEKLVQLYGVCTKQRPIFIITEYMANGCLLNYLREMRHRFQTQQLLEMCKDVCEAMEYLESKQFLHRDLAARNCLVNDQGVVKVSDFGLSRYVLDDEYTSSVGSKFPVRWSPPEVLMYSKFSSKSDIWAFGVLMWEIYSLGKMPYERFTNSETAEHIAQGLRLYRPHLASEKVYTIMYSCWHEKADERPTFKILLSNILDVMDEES
Target sequence in this assay (Q96SW2 whole entry partner): as the sequence (Q96SW2 whole entry) above

[3] = biological target: T1, Protein cereblon/Tyrosine-protein kinase BTK; experiment: PROTAC activity at BTK/CRBN protein protein interaction in human JeKo-1 cell assessed as degradation of BTK incubated for 17 hrs measured by Western blot analysis relative to control; format: cell-based; in short: as §1
Target sequence in this assay (Q06187 2-659 limits assumed): as the sequence (Q06187 2-659 limits assumed) above
Target sequence in this assay (Q96SW2 whole entry partner): as the sequence (Q96SW2 whole entry) above

[4] = biological target: T2, Tyrosine-protein kinase BTK (Homo sapiens, UniProt Q06187); experiment: Potency index, ratio of test compound Kd to GDC-0853 Kd for full length BTK (unknown origin)
T2 sequence (Q06187 whole entry): as the sequence (Q06187 whole entry) above

[5] = biological target: T1, Protein cereblon/Tyrosine-protein kinase BTK; experiment: PROTAC activity at BTK/CRBN protein protein interaction in human JeKo-1 cell assessed as degradation of BTK incubated for 17 hrs measured by Western blot analysis; format: cell-based; in short: as §1
Target sequence in this assay (Q06187 whole entry): as above
Target sequence in this assay (Q96SW2 whole entry): as the sequence (Q96SW2 whole entry) above

[6] = biological target: T2, Tyrosine-protein kinase BTK; experiment: Binding affinity to full length BTK (unknown origin) assessed as dissociation constant measured at 37 degree C by TR-FRET assay
[7] = biological target: T2, Tyrosine-protein kinase BTK; experiment: Inhibition of BTK in HEK293 cells using NanoGlo substrate incubated for 2 hrs by NanoBRET assay; format: cell-based
Protein cereblon = Protein cereblon (Homo sapiens, UniProt Q96SW2); experiment: Inhibition of CRBN in HEK293 cells using NanoGlo substrate incubated for 2 hrs by NanoBRET assay; format: cell-based
Sequence of Protein cereblon (Q96SW2 whole entry, the tested form may be a part): as the sequence (Q96SW2 whole entry) above

[8] = biological target: T1, Protein cereblon/Tyrosine-protein kinase BTK; experiment: PROTAC activity at Halo-tagged CRBN/NanoLuc fusion tagged BTK transfected in HEK293 cells assessed as degradation of BTK by measuring ternary complex formation using NanoGlo substrate preincubated with proteasome inhibitor MG-132 for 30 mins followed by compound and substrate addition incubated for 2.5 hrs measured by NANOBRET assay relative to 4-((2-((S)-4-(6-((2'-(7,7-Dimethyl-1-oxo-1,3,4,6,7,8-hexahydro-2H-cyclopenta[4,5]pyrrolo[1,2-a]pyrazin-2-yl)-3'-(hydroxymethyl)-1-methyl-6-oxo-1,6-dihydro-[3,4'-bipyridin]-5-yl)amino)pyridin-3-yl)-3-methylpiperazin-1-yl)-2-oxoethyl)amino)-2-(2,6-dioxopiperidin-3-yl)isoindoline-1,3-dione; format: cell-based; set-up: scale not given: the % may be the effect or the level left
Target sequence in this assay (Q06187 2-659 limits assumed): as the sequence (Q06187 2-659 limits assumed) above
Target sequence in this assay (Q96SW2 whole entry partner): as the sequence (Q96SW2 whole entry) above

TMD8 [9] = experiment: Cytotoxicity against human TMD8 cells incubated for 48 hrs by celltitre glo 2.0 assay; format: functional, cell-based; conditions: TMD8, 48 h
[10] = Cytotoxicity against human MINO cells incubated for 48 hrs by celltitre glo 2.0 assay; format: functional, cell-based
MINO [11] = experiment: Induction of apoptosis in human MINO cells measured after 48 hrs by Annexin-V/propidium iodide staining based flow cytometric analysis; format: functional, cell-based; conditions: dose 0.15-3000 nM
In short: (§2)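 Cells plated at 2 × 10^6 per well and treated 48 h at 3,000–0.15 nM (3-fold dilutions) or 1% DMSO. Harvested, washed in cold PBS, stained with Annexin V Alexa Fluor 488/propidium iodide, analysed by flow cytometry for % live, apoptotic and necrotic cells. Mean of two independent experiments.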

[12] = biological target: Tyrosine-protein kinase CSK (Homo sapiens) (UniProt P41240); experiment: Degradation of CSK in human TMD8 cells by measuring protein level at 111 nM for 6 hrs using label free proteomic analysis; format: cell-based
In short: (§3)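 TMD8 cells (2 × 10^6) given 111 nM or DMSO for 6 h in duplicate. Lysed in 5% SDS/50 mM TEAB pH 8.5. 200 μg protein reduced (10 mM DTT, 55 °C, 30 min), alkylated (50 mM iodoacetamide), S-Trap processed, then LC-MS/MS. Label-free matched-peptide quantitation against DMSO, human UniProt; Benjamini–Hochberg-corrected p-values.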

[13] = biological target: Tyrosine-protein kinase FRK (Homo sapiens) (UniProt P42685); experiment: Degradation of FRK in human TMD8 cells by measuring protein level at 111 nM for 6 hrs using label free proteomic analysis; format: cell-based; in short: as §3
Sequence of Tyrosine-protein kinase FRK (Homo sapiens) (P42685 whole entry): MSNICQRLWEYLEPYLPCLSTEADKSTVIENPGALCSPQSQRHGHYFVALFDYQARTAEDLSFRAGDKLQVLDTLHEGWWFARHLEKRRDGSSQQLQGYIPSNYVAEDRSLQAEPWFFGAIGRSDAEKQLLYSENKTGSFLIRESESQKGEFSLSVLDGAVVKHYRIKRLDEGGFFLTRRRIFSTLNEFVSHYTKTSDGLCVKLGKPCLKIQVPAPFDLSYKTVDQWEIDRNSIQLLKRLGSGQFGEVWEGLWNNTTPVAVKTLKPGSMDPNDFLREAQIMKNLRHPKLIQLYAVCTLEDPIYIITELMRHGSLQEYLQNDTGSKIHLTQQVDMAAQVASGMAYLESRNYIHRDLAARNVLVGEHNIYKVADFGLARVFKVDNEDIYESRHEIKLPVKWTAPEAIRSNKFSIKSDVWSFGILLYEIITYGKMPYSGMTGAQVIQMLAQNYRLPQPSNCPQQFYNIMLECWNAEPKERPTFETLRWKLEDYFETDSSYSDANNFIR

[14] = biological target: DNA-binding protein Ikaros (Homo sapiens) (UniProt Q13422); experiment: Degradation of IKZF1 in human TMD8 cells by measuring protein level at 111 nM for 6 hrs using label free proteomic analysis; format: cell-based; in short: as §3
[15] = biological target: Zinc finger protein Aiolos (Homo sapiens) (UniProt Q9UKT9); experiment: Degradation of IKZF3 in human TMD8 cells by measuring protein level at 111 nM for 6 hrs using label free proteomic analysis; format: cell-based; in short: as §3
[16] = biological target: T3, Zinc finger protein 280D (Homo sapiens) (UniProt Q6N043); experiment: Degradation of […] in human TMD8 cells by measuring protein level at 111 nM for 6 hrs using label free proteomic analysis; format: cell-based; in short: as §3
T3 sequence (whole entry): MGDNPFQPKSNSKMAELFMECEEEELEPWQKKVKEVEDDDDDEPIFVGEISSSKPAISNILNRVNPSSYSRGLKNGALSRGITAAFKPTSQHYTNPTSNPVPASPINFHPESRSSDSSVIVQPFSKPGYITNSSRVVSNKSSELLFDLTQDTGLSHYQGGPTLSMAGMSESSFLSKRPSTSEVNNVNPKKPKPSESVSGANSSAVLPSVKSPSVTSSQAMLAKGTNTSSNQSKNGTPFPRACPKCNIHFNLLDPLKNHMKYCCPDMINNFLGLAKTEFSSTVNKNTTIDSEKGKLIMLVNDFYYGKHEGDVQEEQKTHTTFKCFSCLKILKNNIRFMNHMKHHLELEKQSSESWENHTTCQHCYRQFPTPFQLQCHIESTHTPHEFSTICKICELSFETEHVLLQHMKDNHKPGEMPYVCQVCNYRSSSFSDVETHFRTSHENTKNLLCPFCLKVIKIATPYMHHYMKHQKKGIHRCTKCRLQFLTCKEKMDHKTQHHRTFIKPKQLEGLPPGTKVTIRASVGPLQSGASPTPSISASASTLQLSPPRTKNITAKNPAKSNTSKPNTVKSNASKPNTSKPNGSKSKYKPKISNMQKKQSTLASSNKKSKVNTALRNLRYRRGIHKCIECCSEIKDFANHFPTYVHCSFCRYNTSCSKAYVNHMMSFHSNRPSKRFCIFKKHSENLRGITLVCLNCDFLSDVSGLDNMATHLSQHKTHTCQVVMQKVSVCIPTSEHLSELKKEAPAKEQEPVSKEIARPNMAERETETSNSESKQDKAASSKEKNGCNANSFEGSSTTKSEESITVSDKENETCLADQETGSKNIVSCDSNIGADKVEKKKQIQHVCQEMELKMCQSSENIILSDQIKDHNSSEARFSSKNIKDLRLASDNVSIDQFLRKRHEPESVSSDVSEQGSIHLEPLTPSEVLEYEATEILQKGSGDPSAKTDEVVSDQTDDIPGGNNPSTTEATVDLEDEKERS

[17] = biological target: Eukaryotic peptide chain release factor GTP-binding subunit ERF3A (Homo sapiens) (UniProt P15170); experiment: Degradation of […] in human TMD8 cells by measuring protein level at 111 nM for 6 hrs using label free proteomic analysis; format: cell-based; in short: as §3
TMD8 [18] = experiment: Induction of apoptosis in human TMD8 cells measured after 48 hrs by Annexin-V/propidium iodide staining based flow cytometric analysis; format: functional, cell-based; conditions: dose 0.15-3000 nM; in short: as §2
MINO [19] = experiment: Induction of apoptosis in human MINO cells at 0.15 to 3000 nM for 48 hrs by Annexin-V/propidium iodide staining based flow cytometric analysis; format: functional, cell-based; conditions: dose 0.15-3000 nM; in short: as §2
[20] = biological target: von Hippel-Lindau disease tumor suppressor/Tyrosine-protein kinase BTK (Homo sapiens) (UniProt Q06187+P40337); experiment: PROTAC activity at BTK/VHL protein protein interaction in human Ramos cell assessed as degradation of BTK incubated less than 3000 nM for 17 hrs measured by Western blot analysis
Sequence of von Hippel-Lindau disease tumor suppressor/Tyrosine-protein kinase BTK (Homo sapiens) (P40337 whole entry partner): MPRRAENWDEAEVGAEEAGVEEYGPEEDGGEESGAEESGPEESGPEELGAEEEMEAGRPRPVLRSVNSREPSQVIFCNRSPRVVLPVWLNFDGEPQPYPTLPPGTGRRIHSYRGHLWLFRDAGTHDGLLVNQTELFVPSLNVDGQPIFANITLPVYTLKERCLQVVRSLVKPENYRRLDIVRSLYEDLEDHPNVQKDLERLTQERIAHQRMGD
Sequence of von Hippel-Lindau disease tumor suppressor/Tyrosine-protein kinase BTK (Homo sapiens) (Q06187 2-659 limits assumed): as the sequence (Q06187 2-659 limits assumed) above

SMILES	DC50 [1] [nM]	Emax [2] [%]	Emax [3] [%]	DC50 [5] [nM]	other results
C[C@H]1CN(C(=O)CCCCCCOCCOCC(=O)Nc2cccc3c2C(=O)N(C2CCC(=O)NC2=O)C3=O)CCN1c1ccc(Nc2cc(-c3ccnc(N4CCn5c(cc6c5CC(C)(C)C6)C4=O)c3CO)cn(C)c2=O)nc1 (stereo partly drawn)	6.6	97.1	97.7		
C[C@H]1CN(C(=O)c2cccc3c2C(=O)N(C2CCC(=O)NC2=O)C3=O)CCN1c1ccc(Nc2cc(-c3ccnc(N4CCn5c(cc6c5CC(C)(C)C6)C4=O)c3CO)cn(C)c2=O)nc1 (stereo partly drawn)	> 3000	30.1	30	> 3000	Ratio [4]: 3; pKd [6]: 9.07; pIC50 [7]: 6.49; pIC50 (Protein cereblon): 5.15; Activity [8]: 0%
Nc1ncnc2c1c(-c1ccc(Oc3ccccc3)cc1)nn2C1CCN(CCOCCOCC(=O)Nc2ccc3c(c2)C(=O)N(C2CCC(=O)NC2=O)C3=O)CC1 (stereo not drawn)					pIC50 (TMD8 [9]): 7.92; pIC50 [10]: 7.00
Nc1cccc2c1C(=O)N(C1CCC(=O)NC1=O)C2=O (stereo not drawn)					Activity (MINO [11]): Dose-Dependent Effect
C[C@H]1CN(C(=O)CNc2cccc3c2CN(C2CCC(=O)NC2=O)C3=O)CCN1c1ccc(Nc2cc(-c3ccnc(N4CCn5c(cc6c5CC(C)(C)C6)C4=O)c3CO)cn(C)c2=O)nc1 (stereo partly drawn)	3.6	89.8	89.2	4.6	
Nc1ncnc2c1c(-c1ccc(Oc3ccccc3)cc1)nn2[C@@H]1CCCN(C(=O)c2cn(CCOCCOCCOCCNc3cccc4c3C(=O)N(C3CCC(=O)NC3=O)C4=O)nn2)C1 (stereo partly drawn)					Activity [12]: Active; Activity [13]: Active; Activity [14]: Active; Activity [15]: Active; Activity [16]: Active; Activity [17]: inactive; pIC50 (TMD8 [9]): 7.82; pIC50 [10]: 7.98
C[C@H]1CN(C(=O)CCCCCCNc2cccc3c2C(=O)N(C2CCC(=O)NC2=O)C3=O)CCN1c1ccc(Nc2cc(-c3ccnc(N4CCn5c(cc6c5CC(C)(C)C6)C4=O)c3CO)cn(C)c2=O)nc1 (stereo partly drawn)	3.2	95	97	3.3	
Cn1cc(-c2ccnc(N3CCn4c(cc5c4CC(C)(C)C5)C3=O)c2CO)cc(Nc2ccc(N3CCN(C(=O)CCCCCCOCCOCC(=O)Nc4cccc5c4C(=O)N(C4CCC(=O)NC4=O)C5=O)CC3)cn2)c1=O (stereo not drawn)	4	98.3	98.8	7.2	
C[C@H]1CN(C(=O)CCOCCOCCNc2cccc3c2C(=O)N(C2CCC(=O)NC2=O)C3=O)CCN1c1ccc(Nc2cc(-c3ccnc(N4CCn5c(cc6c5CC(C)(C)C6)C4=O)c3CO)cn(C)c2=O)nc1 (stereo partly drawn)	1.3	96.1	95.1	4.1	
C[C@H]1CN(C2COC2)CCN1c1ccc(Nc2cc(-c3ccnc(N4CCn5c(cc6c5CC(C)(C)C6)C4=O)c3CO)cn(C)c2=O)nc1 [FENEBRUTINIB]					Activity (TMD8 [18]): Dose-Dependent Effect; pIC50 [10]: 8.11; Activity (MINO [19]): inactive
C[C@H]1CN(C(=O)CNc2ccc3c(c2)C(=O)N(C2CCC(=O)NC2=O)C3=O)CCN1c1ccc(Nc2cc(-c3ccnc(N4CCn5c(cc6c5CC(C)(C)C6)C4=O)c3CO)cn(C)c2=O)nc1 (stereo partly drawn)	0.9	97.3	97.6	0.8	
C[C@H]1CN(C(=O)CCCCCCCCCNc2cccc3c2C(=O)N(C2CCC(=O)NC2=O)C3=O)CCN1c1ccc(Nc2cc(-c3ccnc(N4CCn5c(cc6c5CC(C)(C)C6)C4=O)c3CO)cn(C)c2=O)nc1 (stereo partly drawn)	31.2	94	97.1	32.1	
Cc1c(NC(=O)c2ccc(C(C)(C)C)cc2)cccc1-c1cn(C)c(=O)c(Nc2ccc(C(=O)N3CCN(CCCCCCNC(=O)CNc4cccc5c4C(=O)N(C4CCC(=O)NC4=O)C5=O)CC3)cc2)n1 (stereo not drawn)					pIC50 (TMD8 [9]): 8.29; pIC50 [10]: 7.96
Cn1cc(-c2ccnc(N3CCn4c(cc5c4CC(C)(C)C5)C3=O)c2CO)cc(Nc2ccc(N3CCN(C(=O)CCCCCCNc4cccc5c4C(=O)N(C4CCC(=O)NC4=O)C5=O)CC3)cn2)c1=O (stereo not drawn)	2	96.9	98	3.5	
C[C@H]1CN(C(=O)CCCCCCCCCCCNc2cccc3c2C(=O)N(C2CCC(=O)NC2=O)C3=O)CCN1c1ccc(Nc2cc(-c3ccnc(N4CCn5c(cc6c5CC(C)(C)C6)C4=O)c3CO)cn(C)c2=O)nc1 (stereo partly drawn)	113	89	89.8	348	Ratio [4]: 300; pKd [6]: 6.97; pIC50 [7]: 5.49; pIC50 (Protein cereblon): 5.30; Activity [8]: 75%
C[C@H]1CN(C(=O)CCCNc2cccc3c2C(=O)N(C2CCC(=O)NC2=O)C3=O)CCN1c1ccc(Nc2cc(-c3ccnc(N4CCn5c(cc6c5CC(C)(C)C6)C4=O)c3CO)cn(C)c2=O)nc1 (stereo partly drawn)	0.9	95.7	97.4	1	
Cc1ncsc1-c1ccc(CNC(=O)[C@@H]2C[C@@H](O)CN2C(=O)[C@@H](NC(=O)COCCOCCCCCCC(=O)N2CCN(c3ccc(Nc4cc(-c5ccnc(N6CCn7c(cc8c7CC(C)(C)C8)C6=O)c5CO)cn(C)c4=O)nc3)[C@@H](C)C2)C(C)(C)C)cc1					Activity [20]: inactive
C[C@H]1CN(CCCCCCOCCOCC(=O)Nc2cccc3c2C(=O)N(C2CCC(=O)NC2=O)C3=O)CCN1c1ccc(Nc2cc(-c3ccnc(N4CCn5c(cc6c5CC(C)(C)C6)C4=O)c3CO)cn(C)c2=O)nc1 (stereo partly drawn)	7	95.6	96.9	9.7	
Cn1cc(-c2ccnc(N3CCn4c(cc5c4CC(C)(C)C5)C3=O)c2CO)cc(Nc2ccc(N3CCN(CCCCCCOCCOCC(=O)Nc4cccc5c4C(=O)N(C4CCC(=O)NC4=O)C5=O)CC3)cn2)c1=O (stereo not drawn)	5.3	97.2	97.7	6.8	

— ChEMBL document CHEMBL5338787, “Discovery of Novel Bruton's Tyrosine Kinase PROTACs with Enhanced Selectivity and Cellular Efficacy” (J Med Chem, 2023)
